The text below walks through data of ChEMBL document CHEMBL5385940 (J Nat Prod, 2024).

Series [1] can be described thus: Cytotoxicity against mouse 3T3-L1 cells assessed as cell viability at 20 uM incubated for 48 hrs by CCK-8 assay relative to control. The following applies: read-out: Activity. The format is toxicity, cell-based. Summed up: (§1)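 3T3-L1 preadipocytes seeded at 1 × 10^3 cells/well and left 12 h, then exposed to alkaloids for 48 h. Viability by CCK-8, absorbance at 450 nm, relative to control. Lovastatin 5 μM included. Mean ± SD, n = 3.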
Background: Formazan colour is commonly taken as a measure of viable cells.

In series [2] the test system is 3T3-L1. The series is described as follows: Inhibition of adipogenesis in mouse 3T3-L1 cells assessed as downregulation of PPARgamma relative protein level […] by Western blot analysis. The format is functional, cell-based. Summed up:
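Differentiated 3T3-L1 adipocytes treated with alkaloids at several doses. Lysed in RIPA with PMSF on ice for 30 min. Proteins transferred to PVDF and blocked with 5% skim milk for 2 h at 25 °C. Primary antibody 2 h, HRP secondary 1 h. PPARγ protein level expressed relative to control. n = 3.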
In general terms: Immunoblotting shows a protein as a band on a membrane.

The nature of series [3]: Cytotoxicity against mouse 3T3-L1 cells transfected with Lenti-PPARgamma-Luc reporter assessed as cell viability at 5 uM incubated for 48 hrs by CCK-8 assay relative to control. The following applies: read-out: Activity. In kind it is toxicity, cell-based. In short, it runs like this:
(§2)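 3T3-L1-Lenti-PPARγ-Luc reporter cells (lentivirus-transduced) exposed to alkaloids at a range of concentrations. Viability by CCK-8, absorbance at 450 nm, relative to control, used to set maximum noncytotoxic concentrations. Triplicate.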

Series [4] can be described thus: Cytotoxicity against mouse 3T3-L1 cells assessed as cell viability at 5 uM incubated for 48 hrs by CCK-8 assay relative to control. The following applies: read-out: Activity. The format is toxicity, cell-based. In short, it runs like this: as §1
Series [5] can be described thus: Cytotoxicity against mouse 3T3-L1 cells transfected with Lenti-PPARgamma-Luc reporter assessed as cell viability at 10 uM incubated for 48 hrs by CCK-8 assay relative to control. In kind it is toxicity, cell-based. The following applies: read-out: Activity. In short, it runs like this:
as §2

Series [6] can be described thus: Cytotoxicity against mouse 3T3-L1 cells transfected with Lenti-PPARgamma-Luc reporter assessed as cell viability at 0.1 uM incubated for 48 hrs by CCK-8 assay relative to control. The format is toxicity, cell-based. Conditions: read-out: Activity. Summed up:
as §2

For series [7], the system named is 3T3-L1. The series is described as follows: Anti-adipogenic activity in mouse 3T3-L1 cells transfected with Lenti-PPARgamma-Luc reporter assessed as inhibition of PPARgamma expression by luminescence based microplate reader analysis. In kind it is functional, cell-based.
Series [8] can be described thus: Cytotoxicity against mouse 3T3-L1 cells transfected with Lenti-PPARgamma-Luc reporter assessed as cell viability at 25 uM incubated for 48 hrs by CCK-8 assay relative to control. The format is toxicity, cell-based. Conditions: read-out: Activity. In short, it runs like this:
as §2

Series [9] in a line: Cytotoxicity against mouse 3T3-L1 cells transfected with Lenti-PPARgamma-Luc reporter assessed as cell viability at 30 uM incubated for 48 hrs by CCK-8 assay relative to control. In kind it is toxicity, cell-based. Conditions: read-out: Activity. Summed up: as §2
Series [10] is described as follows: Cytotoxicity against mouse 3T3-L1 cells transfected with Lenti-PPARgamma-Luc reporter assessed as cell viability at 15 uM incubated for 48 hrs by CCK-8 assay relative to control. In kind it is toxicity, cell-based. Conditions: read-out: Activity. Summed up: as §2
In series [11] the test system is 3T3-L1. The series is described as follows: Anti-adipogenic activity in mouse 3T3-L1 preadipocytes assessed as inhibition of lipid accumulation incubated for 6 days by Nile Red staining based fluorescence microscopic analysis. In kind it is functional, cell-based. The following applies: time 6.0 day.
Series [12] in a line: Cytotoxicity against mouse 3T3-L1 cells transfected with Lenti-PPARgamma-Luc reporter assessed as cell viability at 20 uM incubated for 48 hrs by CCK-8 assay relative to control. Conditions: read-out: Activity. The format is toxicity, cell-based. In short, it runs like this:
as §2

A short description of series [13]: Cytotoxicity against mouse 3T3-L1 cells assessed as cell viability at 15 uM incubated for 48 hrs by CCK-8 assay relative to control. In kind it is toxicity, cell-based. Conditions: read-out: Activity. In short, it runs like this:
as §1

Series [14] in a line: Cytotoxicity against mouse 3T3-L1 cells assessed as cell viability at 25 uM incubated for 48 hrs by CCK-8 assay relative to control. Conditions: read-out: Activity. In kind it is toxicity, cell-based. In short, it runs like this: as §1
Series [15] in a line: Cytotoxicity against mouse 3T3-L1 cells transfected with Lenti-PPARgamma-Luc reporter assessed as cell viability at 1 uM incubated for 48 hrs by CCK-8 assay relative to control. In kind it is toxicity, cell-based. The following applies: read-out: Activity. In short, it runs like this:
as §2

The nature of series [16]: Cytotoxicity against mouse 3T3-L1 cells assessed as cell viability at 10 uM incubated for 48 hrs by CCK-8 assay relative to control. The following applies: read-out: Activity. The format is toxicity, cell-based. Summed up: as §1
The nature of series [17]: Cytotoxicity against mouse 3T3-L1 cells assessed as cell viability at 100 uM incubated for 48 hrs by CCK-8 assay relative to control. The format is toxicity, cell-based. The following applies: read-out: Activity. Summed up: as §1
The nature of series [18]: Cytotoxicity against mouse 3T3-L1 cells assessed as cell viability at 50 uM incubated for 48 hrs by CCK-8 assay relative to control. Conditions: read-out: Activity. The format is toxicity, cell-based. Summed up: as §1
The nature of series [19]: Cytotoxicity against mouse 3T3-L1 cells assessed as cell viability at 3 uM incubated for 48 hrs by CCK-8 assay relative to control. Conditions: read-out: Activity. In kind it is toxicity, cell-based. Summed up:
as §1

Series [20] can be described thus: Cytotoxicity against mouse 3T3-L1 cells transfected with Lenti-PPARgamma-Luc reporter assessed as cell viability at 7.5 uM incubated for 48 hrs by CCK-8 assay relative to control. In kind it is toxicity, cell-based. Conditions: read-out: Activity. In short, it runs like this:
as §2

Series [21] is described as follows: Cytotoxicity against mouse 3T3-L1 cells assessed as cell viability at 7.5 uM incubated for 48 hrs by CCK-8 assay relative to control. In kind it is toxicity, cell-based. The following applies: read-out: Activity. In short, it runs like this: as §1
A short description of series [22]: Cytotoxicity against mouse 3T3-L1 cells transfected with Lenti-PPARgamma-Luc reporter assessed as cell viability at 3 uM incubated for 48 hrs by CCK-8 assay relative to control. The format is toxicity, cell-based. The following applies: read-out: Activity. In short, it runs like this:
as §2

A short description of series [23]: Cytotoxicity against mouse 3T3-L1 cells assessed as cell viability at 1 uM incubated for 48 hrs by CCK-8 assay relative to control. The format is toxicity, cell-based. Conditions: read-out: Activity. In short, it runs like this: as §1
Series [24] in a line: Cytotoxicity against mouse 3T3-L1 cells transfected with Lenti-PPARgamma-Luc reporter assessed as cell viability at 2 uM incubated for 48 hrs by CCK-8 assay relative to control. In kind it is toxicity, cell-based. Conditions: read-out: Activity. In short, it runs like this: as §2
Series [25] can be described thus: Cytotoxicity against mouse 3T3-L1 cells transfected with Lenti-PPARgamma-Luc reporter assessed as cell viability at 4 uM incubated for 48 hrs by CCK-8 assay relative to control. Conditions: read-out: Activity. In kind it is toxicity, cell-based. In short, it runs like this:
as §2

By pIC50 is commonly meant the IC50 on a negative log10 scale, so that one unit is a factor of ten.

pIC50: −log10 of the molar value. Calls of active or inactive are those of the source. The rule behind the calls is not given here. A value given as a limit tells only on which side of the number the result lay.

Take `COc1cc2c(cc1O)[C@@H](Cc1ccc(O)c(Oc3cc4c(cc3OC)CCN(C)[C@@H]4Cc3ccc(O)cc3)c1)N(C)CC2`: the viability at 48 h, 20 µM in series [1] and in series [12] was greater than 80% in each case. For the same molecule, the inhibition result with 3T3-L1 [2] was “Active”. In addition, the viability at 48 h, 5 µM in [3] and in series [4] was greater than 80% throughout. Also, the viability at 48 h, 10 µM in series [5] and in series [16] was greater than 80% in each case. For the same molecule, the viability at 48 h, 0.1 µM in series [6] is greater than 80%. The Activity result in the series on 3T3-L1 [7] and in the series with 3T3-L1 [11] was “Dose-Dependent Effect” in each case. For the same molecule, the viability at 48 h, 25 µM in [8] and in series [14] was less than 80% in each case. Also, in [9], the viability at 48 h, 30 µM is less than 80%. In addition, the viability at 48 h, 15 µM in [10] and in series [13] was greater than 80% each time. The viability at 48 h, 1 µM in [15] is greater than 80%.

Consider `COc1cc2c(cc1O)C(Cc1ccc(O)c(-c3c(O)c(OC)cc4c3C(Cc3ccc(O)cc3)N(C)CC4)c1)N(C)CC2` (configuration not stated), for which, in series [4], the viability at 48 h, 5 µM is greater than 80%. Moreover, the viability at 48 h, 100 µM in [17] was greater than 80%. The viability at 48 h, 25 µM in series [14] was greater than 80%. Also, the viability at 48 h, 50 µM in series [18] is greater than 80%. The viability at 48 h, 10 µM in series [16] was greater than 80%.

Regarding `COc1cc2c(cc1OC)[C@@H](Cc1ccc(O)c(Oc3cc4c(cc3OC)CCN(C)[C@@H]4Cc3ccc(O)cc3)c1)N(C)CC2`, the figures for the viability at 48 h, 20 µM in series [1] and in series [12] were greater than 80% and less than 80%, respectively. In the series with 3T3-L1 [2], the inhibition entry is “Active”. The viability at 48 h, 5 µM in [3] and in [4] was greater than 80% each time. In addition, the viability at 48 h, 10 µM in series [5] and in series [16] was greater than 80% each time. The viability at 48 h, 0.1 µM in series [6] is greater than 80%. Also, the Activity result in the series on 3T3-L1 [7] and with 3T3-L1 [11] was “Dose-Dependent Effect” each time. For the same molecule, the viability at 48 h, 25 µM in [8] and in series [14] was less than 80% in each case. The viability at 48 h, 30 µM in series [9] was less than 80%. The viability at 48 h, 15 µM in series [10] and in [13] was greater than 80% throughout. For the same molecule, the viability at 48 h, 1 µM in series [15] was greater than 80%.

For the molecule `C=C(c1ccc(O)c(Oc2cc3c(cc2OC)CCN(C)[C@@H]3Cc2ccc(OC)cc2)c1)[C@H]1c2cc(O)c(OC)cc2CCN1C`, the viability at 48 h, 3 µM in series [19] and in series [22] was greater than 80% in each case. In the series on 3T3-L1 [2], the inhibition result is “Active”. The viability at 48 h, 5 µM in series [3] and in series [4] was greater than 80% in each case. The viability at 48 h, 7.5 µM in series [20] and in series [21] was less than 80% each time. Further, the viability at 48 h, 10 µM in [5] and in series [16] was less than 80% in each case. In addition, the viability at 48 h, 0.1 µM in series [6] was greater than 80%. Besides, the Activity result in the series on 3T3-L1 [7] and with 3T3-L1 [11] was “Dose-Dependent Effect” throughout. The pIC50 in the series with 3T3-L1 [7] is 5.35. For the same molecule, the viability at 48 h, 1 µM in series [23] and in series [15] was greater than 80% each time. In addition, the viability at 48 h, 2 µM in series [24] is greater than 80%. For the same molecule, in series [25], the viability at 48 h, 4 µM was greater than 80%.

For the molecule `COc1ccc(C[C@@H]2c3cc(Oc4cc(C[C@H]5c6cc(OC)c(OC)cc6CCN5C)ccc4O)c(OC)cc3CCN2C)cc1`, the viability at 48 h, 3 µM in [19] and in series [22] was greater than 80% throughout. The inhibition result in the series on 3T3-L1 [2] is “Active”. Moreover, the viability at 48 h, 5 µM in series [3] and in series [4] was greater than 80% throughout. The viability at 48 h, 7.5 µM in series [20] and in series [21] was less than 80% each time. The viability at 48 h, 10 µM in [5] and in series [16] was less than 80% each time. Besides, the viability at 48 h, 0.1 µM in [6] is greater than 80%. Besides, the Activity entry with 3T3-L1 [7] and in the series on 3T3-L1 [11] was “Dose-Dependent Effect” each time. Moreover, the pIC50 in the series on 3T3-L1 [7] was 5.35. The viability at 48 h, 1 µM in series [23] and in [15] was greater than 80% throughout. Moreover, the viability at 48 h, 2 µM in series [24] was greater than 80%. Besides, the viability at 48 h, 15 µM in series [13] was greater than 80%. In addition, in series [25], the viability at 48 h, 4 µM was greater than 80%.
